# High-throughput results: PubChem BioAssay, Johns Hopkins Ion Channel Center
# Shown are actives, neighbours in structure and some others; about 2.3% of the full set was active somewhere.
# TRPC4 potent – positive allosteric modulators of TRPC4, primary screen, cell-based, mouse TRPC4beta, HEK293 mu-opioid, Fluo-4 calcium; Short transient receptor potential channel 4 (Mus musculus), Q9QUQ5; DAMGO EC20, Fluo-4 Ca2+ flux; stronger effect = higher value; B-score at 10 µM; actives 0.42% (n = 310,000);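 active = B-score of calcium response area above 5 SD of library B-scores, with initial fluorescence ratio within 5 SD of library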;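 also: B-score of integrated fluorescence ratio over time as area under calcium response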
# Target sequence (Q9QUQ5 whole entry, looked up): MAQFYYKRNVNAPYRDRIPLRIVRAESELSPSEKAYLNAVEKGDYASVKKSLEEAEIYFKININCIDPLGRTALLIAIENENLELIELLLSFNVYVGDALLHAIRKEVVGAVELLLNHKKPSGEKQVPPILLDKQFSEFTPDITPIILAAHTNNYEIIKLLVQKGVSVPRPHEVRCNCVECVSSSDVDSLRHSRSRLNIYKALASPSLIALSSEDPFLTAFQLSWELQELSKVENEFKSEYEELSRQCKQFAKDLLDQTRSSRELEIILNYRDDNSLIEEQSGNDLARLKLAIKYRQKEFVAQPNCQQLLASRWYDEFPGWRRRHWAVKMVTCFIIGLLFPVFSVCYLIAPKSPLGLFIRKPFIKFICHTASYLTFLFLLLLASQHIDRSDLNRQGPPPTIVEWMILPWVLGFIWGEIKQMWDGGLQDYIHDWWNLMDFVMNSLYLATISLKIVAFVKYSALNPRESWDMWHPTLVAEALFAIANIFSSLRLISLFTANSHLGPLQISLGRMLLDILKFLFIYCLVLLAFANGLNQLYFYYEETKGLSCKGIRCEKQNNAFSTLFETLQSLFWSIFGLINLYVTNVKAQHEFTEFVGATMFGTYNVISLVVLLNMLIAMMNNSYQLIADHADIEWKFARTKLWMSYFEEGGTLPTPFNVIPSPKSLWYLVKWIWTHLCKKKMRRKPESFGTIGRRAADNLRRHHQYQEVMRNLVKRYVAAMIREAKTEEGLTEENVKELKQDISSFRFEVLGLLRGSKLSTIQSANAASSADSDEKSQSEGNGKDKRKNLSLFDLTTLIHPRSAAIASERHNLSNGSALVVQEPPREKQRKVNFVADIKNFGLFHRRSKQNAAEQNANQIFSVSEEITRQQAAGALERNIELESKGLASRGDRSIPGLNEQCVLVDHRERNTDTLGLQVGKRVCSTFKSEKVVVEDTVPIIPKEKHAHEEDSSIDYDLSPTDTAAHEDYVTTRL
# TRPC4 inh – inhibitors of mouse TRPC4 channel, primary screen, Fluo4 calcium, HEK293 TRPC4beta/mu-opioid cells; B-score at 10 µM; Short transient receptor potential channel 4 (Mus musculus), Q9QUQ5; actives 0.39% (n = 300,000); DAMGO-evoked Fluo4 calcium flux; stronger effect = lower value;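 active = B-score over 3 SD under the library average, no early fluorescence shift, positive overall ratio signal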
#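 Assay system: HEK293 cells with stable TRPC4beta plus mu-opioid receptor expression. Dosing: single dose. Measured by: Fluo4 Ca2+ flux fluorescence. Also added: DAMGO in two steps, submaximal then maximal. Read-out: B score from integrated Fluo4 fluorescence ratio.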
# TRPC6 inh – mouse TRPC6 channel inhibitors, primary screen, cell-based, HEK293, membrane potential dye | Short transient receptor potential channel 6 (Mus musculus), Q61143 | ACh-evoked depolarization; stronger effect = lower value | B-score at 10 µM | actives 1.1% (n = 310,000) | AID 2553, 2010;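 active = B-score under library mean minus 3 SD, initial fluorescence not abnormally high, positive integrated signal ratio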;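 also: B-score derived from integrated fluorescence ratio over the kinetic read; more negative B-score means stronger inhibition of depolarization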
# TRPC6 activator – mouse TRPC6 channel activators, primary screen, cell-based, HEK293, membrane potential dye | Short transient receptor potential channel 6 (Mus musculus), Q61143 | HEK293-TRPC6 membrane potential dye fluorescence; stronger effect = higher value | B-score at 10 µM | actives 0.13% (n = 310,000) | AID 2550, 2010;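 active = B-score of the integrated fluorescence ratio above library mean plus 3 SD, and starting fluorescence ratio within library mean plus 5 SD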;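 also: higher score means more depolarization so channel activation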
# TRPC4 agonist – activators of mouse TRPC4 channel, primary screen, Fluo4 calcium, HEK293 TRPC4beta/mu-opioid cells; Short transient receptor potential channel 4 (Mus musculus), Q9QUQ5; Fluo4 calcium fluorescence; stronger effect = higher value; B-score at 10 µM; actives 0.49% (n = 310,000); AID 2237, 2010;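 active = B-score above 5 SD of library B-scores, and initial fluorescence ratio not above library mean plus 5 SD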;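 also: positive B-score marks a calcium rise read as TRPC4 activation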
#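 Material: TRPC4beta and mu-opioid receptor HEK293 stable cells | Incubation: 45 min room-temperature Fluo4 loading, 110 s read | Detection: Kinetic Fluo4 calcium fluorescence | Measure: Integrated baseline-normalised fluorescence ratio, converted to per-well B score | Benchmarks: Low control buffer alone, high control maximal DAMGO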
# TRPC4 sel inh 2 – second selectivity test of TRPC6 inhibitors: effect on mouse TRPC4; shares compounds with TRPC6 inh; HEK293 TRPC4/MOR, membrane potential dye fluorescence; channel activated by saturating DAMGO dose; inhibition, % at 10 µM; actives 42% (n = 920); AID 2776;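 active = compounds whose fluorescence signal differed from control wells by over 3 SD, either direction, in both duplicate plates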
# TRPC4 spec – mouse TRPC4 modulation by TRPC6 hits, confirmation, selectivity assay for TRPC6 inhibitor project, cell-based, HEK293 TRPC4/mu-opioid, membrane potential dye; shares compounds with TRPC6 inh; membrane potential fluorescence; activity change, negative = inhibition, % at 10 µM; actives 61% (n = 920); AID 2777, 2010;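 active = rise or fall in signal beyond 3 SD of buffer-only wells in both replicate plates, either sign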;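 also: integrated kinetic ratio of fluorescence range over baseline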
# HEK293 MPD ctr 2-1 – nonspecific membrane potential effects, parental HEK293, confirmation, counter-screen for TRPC6 inhibitor project, cell-based, second counter screen; shares compounds with TRPC6 inh; parental HEK293 membrane potential dye fluorescence; maximal acetylcholine challenge after compound addition; signal change vs control, % at 10 µM; actives 31% (n = 920); AID 2779, 2010;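 active = membrane potential signal moving either way by over 3 SD of the maximum-effect control, in both duplicate plates, meaning non-specific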
# HEK293 MPD ctr-1 – membrane potential modulation in parental HEK293, confirmation, counter-screen for TRPC6 inhibitor project, cell-based | parental HEK293 membrane potential dye fluorescence | AID 2780, 2010 | shares compounds with TRPC6 inh | actives 60% (n = 920) | membrane potential signal change, % at 10 µM;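 active = membrane potential signal shifting up or down by more than 3 SD of buffer-only wells, on both duplicate plates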
# HEK293 MPD ctr-2 – parental HEK293 membrane potential modulation, confirmation, counter-screen for TRPC6 modulator project, cell-based. shares compounds with TRPC6 inh. membrane potential dye fluorescence. membrane potential signal change, % at 10 µM. actives 51% (n = 2,400);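 active = membrane potential signal moves up or down beyond 5 SD from buffer-only wells, on both duplicate plates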
# HEK293 MPD ctr 2-2 – second check of TRPC6 modulator effects in parental HEK293 cells; AID 488926; shares compounds with TRPC6 inh; inhibition, % at 10 µM; actives 14% (n = 2,400); membrane potential dye fluorescence; after compound, maximal acetylcholine stimulation;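 active = membrane potential signal drops by more than 5 SD from the mean control signal, in both duplicate plates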;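 also: plate controls were acetylcholine ECmax control wells for no effect and buffer only wells for full effect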
# TRPC4/MOR mod – TRPC4 modulation by TRPC6 hit compounds, confirmation, selectivity assay for TRPC6 modulator project, cell-based, HEK293 TRPC4/mu-opioid, membrane potential dye, mouse. AID 488927, 2010. percent change from control (negative = decrease, positive = increase), % at 10 µM. actives 69% (n = 2,400). shares compounds with TRPC6 inh. membrane potential fluorescence;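 active = membrane potential signal moved up or down beyond 5 SD of buffer control wells, in both duplicate plates, actives on both sides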;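 also: plate controls were assay buffer wells for no effect and DAMGO maximal-effect wells for full effect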
# TRPC4/MOR inh 2 – second check of whether TRPC6 modulators also affect mouse TRPC4; shares compounds with TRPC6 inh; HEK293 TRPC4/mu-opioid, membrane potential dye fluorescence; stimulated with maximal-effect DAMGO; inhibition, % at 10 µM; actives 55% (n = 2,400);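 active = drop in membrane potential signal beyond 5 SD of the control wells in both duplicate plates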;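 also: TRPC4 counter screen for TRPC6 hits run under conditions tuned for TRPC6 not TRPC4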
# TRPC6 block conf – mouse TRPC6 channel inhibitors, confirmation, HEK293 cells, membrane potential dye, duplicate; shares compounds with TRPC6 inh; ACh-evoked depolarization; inhibition, % at 10 µM; actives 43% (n = 3,300); AID 488960, 2010;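 active = fluorescence ratio falls more than 5 SD below the full-stimulation control mean, in both duplicate runs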;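 also: integrated fluorescence ratio of peak minus minimum over baseline after agonist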
# TRPC6 act conf – mouse TRPC6 channel activators, confirmation, HEK293 cells, membrane potential dye, duplicate; AID 488961, 2010; activation, % at 10 µM; shares compounds with TRPC6 inh; actives 11% (n = 2,800); HEK293-TRPC6 membrane potential dye fluorescence, FDSS;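 active = ratio signal rise beyond 5 SD above unstimulated control wells' mean, seen in both duplicate runs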;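 also: plate controls were buffer EC0 wells for no effect and acetylcholine ECmax response for full effect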
# The depositor's hits bear a star; i = inactive; / = no result shown; + = active, no number.
SMILES,TRPC4 potent,TRPC4 inh,TRPC6 inh,TRPC6 activator,TRPC4 agonist,HEK293 MPD ctr-2,HEK293 MPD ctr 2-2,TRPC4/MOR mod,TRPC4/MOR inh 2,TRPC6 block conf,TRPC6 act conf,others
Cc1[nH]c2ccccc2c1C(c1ccncc1)N1CCN(c2ccccc2F)CC1 (centres undefined),i,i,i,i,i,/,/,/,/,/,/,
CCN(CC)CCNC(=O)c1ccc2c(=O)n(C3CCCC3)c(=S)[nH]c2c1,i,i,-6.76*,i,i,/,/,/,/,i,i,TRPC4 sel inh 2=i;TRPC4 spec=i;HEK293 MPD ctr 2-1=i;HEK293 MPD ctr-1=i
O=C(c1cccc([N+](=O)[O-])c1)N1CC2C3C=CC(C3)C2C1 (centres undefined),i,i,i,i,i,/,/,/,/,/,/,
CCOc1cc(N(CC)CC)ccc1/C=C(/C#N)c1nc2ccccc2[nH]1,i,i,i,16.5*,126*,295.0%*,i,45.5%*,i,i,48.5%*,
N#C/C(=C/c1ccc(N2CCOCC2)o1)c1ccc(Br)cc1,i,i,i,25.3*,i,568.0%*,i,152.0%*,i,i,116.0%*,
Cc1ccc(-c2nn(-c3ccccc3)cc2C(=O)NCCCN2CCOCC2)cc1,i,i,i,i,i,/,/,/,/,/,/,
CN1CCc2c(sc(NC(=O)c3ccc(S(=O)(=O)N4CCc5ccccc54)cc3)c2C(N)=O)C1,i,i,i,i,i,/,/,/,/,/,/,
O=C1/C(=C/c2ccccc2)Nc2ccccc21,i,i,i,70.2*,83*,+,+,309.0%*,i,/,587.0%*,
O=c1c2cc(Cl)ccc2nc(-c2ccccc2)n1O,i,i,i,i,i,/,/,/,/,/,/,
CC(C)c1ccc(S(=O)(=O)N2CCN(C(=O)C3CC3C)CC2)cc1 (centres undefined),i,i,-10*,15.6*,i,i,i,17.0%*,i,111.5%*,145.0%*,
COC(=O)CCCn1nc(NC(=O)c2ccco2)cc1C,i,i,i,i,i,/,/,/,/,/,/,
Cc1c2ccccc2nc2c(F)c(N(C)C)c(F)c(F)c12,i,i,i,i,i,/,/,/,/,/,/,
Cc1ccc2nc(N=C(N)N)nc(C)c2c1,i,i,-9.43*,i,i,-196.5%*,i,-35.5%*,64.0%*,37.0%*,i,
O=C(Nc1ccccc1-c1ccccc1)NC1CC2CCCC(C1)N2Cc1ccc(F)cc1 (centres undefined),i,i,-8*,i,i,/,/,/,/,51.0%*,i,TRPC4 sel inh 2=51.0%*;TRPC4 spec=4.8%*;HEK293 MPD ctr 2-1=i;HEK293 MPD ctr-1=4.0%*
O=C(N/N=C/c1sc2ccccc2c1O)c1cccc2ccccc12,i,i,i,22.4*,45*,834.0%*,+,121.0%*,42.0%*,/,251.0%*,
CC(C)CN(CC(C)C)C(=O)C12CCC(C)(C(=O)O1)C2(C)C (centres undefined),i,i,i,i,i,/,/,/,/,/,/,
O=C(Nc1cccc(C(=O)O)c1)/C(=C/c1ccc([N+](=O)[O-])cc1)NC(=O)c1ccccc1,i,i,i,i,i,/,/,/,/,/,/,
CCCC(=O)c1ccc(N2CCN(C(=O)c3ccccc3)CC2)c(F)c1,i,i,i,i,i,/,/,/,/,/,/,
CC(=O)c1cccc(NC(=O)c2cc(S(=O)(=O)N3CCOCC3)cs2)c1,i,i,i,i,i,/,/,/,/,/,/,
c1cc2c(cc1C1CCCCC1)c1c3n2CCN=C3CCC1,i,i,i,i,i,/,/,/,/,/,/,
CC1(C)Cc2nc3scc(NC(=O)c4ccccc4)c3cc2CO1,i,i,i,i,i,/,/,/,/,/,/,
CN(C)c1cc(NC(=O)CNC(C)(C)C)c2ccccc2n1,i,i,-9.17*,i,i,-191.5%*,i,-35.5%*,50.0%*,i,i,
Brc1ccc(/C=N/Nc2ccc3ccccc3n2)cc1,i,i,i,i,i,/,/,/,/,/,/,
CCN(CC(=O)Nc1cc(Cl)ccc1C)C(=O)CCS(=O)(=O)c1ccc(C)cc1,i,i,-5.55*,i,i,i,i,13.0%*,i,i,i,
